A short description of data set [1]: Drug transport in human Caco2 cells assessed as basolateral excretion of compound treated with genistein at 10 uM after 4 hrs by UPLC-MS/MS analysis in presence of BCRP inhibitor Ko143. Type of data set: ADME, cell-based. The following applies: caco-2, 4 h. In a few lines: (§1)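 Caco-2 TC7 monolayers on 3 μm polycarbonate inserts, used 19–22 days post-seeding (TEER ≥460 Ω/cm2). Genistein 2 or 10 μM in HBSS pH 7.4 applied apically, ±5 μM Ko143 apically; sampling both sides at 0–4 h hourly with replacement, triplicate. Genistein and four conjugates plus intracellular amounts at 4 h by UPLC-MS/MS; mass balance versus dose added.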
A general note: Caco-2 cells form a polarised layer with tight junctions and transporters.

Data set [2] in a line: Stability in potassium phosphate buffer at pH 7.4 up to 4 hrs. Type of data set: physicochemical. The following applies: pH 7.4, 4 h. Put shortly:
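Negative control run under the blood-incubation conditions but in 50 mM potassium phosphate buffer, pH 7.4, instead of blood. Genistein glucuronides (G-7-G plus G-4′-G, with aglycone) or sulfates (G-7-S plus G-4′-S, with aglycone) held at 37°C in a shaking water bath up to 4 h. Sampled at 0, 60, 120 and 240 min and read by UPLC-MS/MS.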

Another data set concerns Blood. As to the kind of experiment: Stability in Wistar rat blood at 3 uM up to 4 hrs by UPLC-MS/MS analysis. Type of data set: ADME, tissue-based. In a few lines: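 Genistein glucuronide mixture (G-7-G plus G-4′-G, 3 μM) with 3.8 μM genistein incubated in fresh rat whole blood, 37°C shaking water bath. Sampled at 0, 60, 120 and 240 min. Reaction stopped with acetonitrile containing daidzein internal standard. Genistein and conjugates quantified by UPLC-MS/MS using multiple reaction monitoring. n = 3.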

Data set [3] can be described thus: Drug transport in human Caco2 cells assessed as basolateral excretion of compound treated with genistein at 2 uM after 4 hrs by UPLC-MS/MS analysis in presence of BCRP inhibitor Ko143. Type of data set: ADME, cell-based. The following applies: caco-2, 4 h. In a few lines:
as §1

On to `O=c1c(-c2ccc(OS(=O)(=O)O)cc2)coc2cc(O)cc(O)c12`, for which the Drug transport entry in data set [1] and in data set [3] was “Active” in each case. For the same molecule, the Stability entry (in data set [2]; in the data set with Blood) was “Stable” each time.
Take `O=c1c(-c2ccc(O)cc2)coc2cc(OS(=O)(=O)O)cc(O)c12`: the Drug transport result in data set [1] and in data set [3] was “Active” each time. The Stability result (in data set [2]; with Blood) was “Stable” throughout.

The record behind these values is ChEMBL document CHEMBL3526009, “Breast cancer resistance protein (ABCG2) determines distribution of genistein phase II metabolites: reevaluation of the roles of ABCG2 in the disposition of genistein” (Drug Metab Dispos, 2012).
